ChEMBL document CHEMBL4196105, “Discovery of β-Arrestin Biased Ligands of 5-HT7R” (J Med Chem, 2018)
Activity calls are given as the source filed them. No cut-off for these calls is given here.

Columns and labels:
[1] = biological target: 5-hydroxytryptamine receptor 1B (Homo sapiens, UniProt P28222); test: Displacement of [3H]LSD from human 5-HT1B receptor expressed in HEK cell membranes after 1.5 hrs by microbeta scintillation counting method
Method in brief: (§1)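 Radioligand binding performed by the NIMH Psychoactive Drug Screening Program. Crude membranes from cells expressing recombinant receptor, with [3H]LSD, in 50 mM Tris-HCl, 10 mM MgCl2, 1 mM EDTA, pH 7.4. Eleven test concentrations. Incubated 1.5 h at room temperature, protected from light. Filtered onto PEI-soaked GF/B filters, then scintillation counting. IC50 converted to Ki; at least three experiments in triplicate.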

Homo sapiens [2] = organism: Homo sapiens; test: Selectivity index, ratio of Ki for human 5-HT6 receptor to Ki for human 5-HT7 receptor
Method in brief: (§2)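 Selectivity index taken as Ki at the other 5-HT receptor subtype divided by Ki at 5-HT7R, each from [3H]LSD membrane binding run by the NIMH PDSP. Ki values are means of at least three experiments in triplicate.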

[3] = biological target: T1, 5-hydroxytryptamine receptor 7 (Homo sapiens, UniProt P34969)
T1 sequence (P34969 whole entry): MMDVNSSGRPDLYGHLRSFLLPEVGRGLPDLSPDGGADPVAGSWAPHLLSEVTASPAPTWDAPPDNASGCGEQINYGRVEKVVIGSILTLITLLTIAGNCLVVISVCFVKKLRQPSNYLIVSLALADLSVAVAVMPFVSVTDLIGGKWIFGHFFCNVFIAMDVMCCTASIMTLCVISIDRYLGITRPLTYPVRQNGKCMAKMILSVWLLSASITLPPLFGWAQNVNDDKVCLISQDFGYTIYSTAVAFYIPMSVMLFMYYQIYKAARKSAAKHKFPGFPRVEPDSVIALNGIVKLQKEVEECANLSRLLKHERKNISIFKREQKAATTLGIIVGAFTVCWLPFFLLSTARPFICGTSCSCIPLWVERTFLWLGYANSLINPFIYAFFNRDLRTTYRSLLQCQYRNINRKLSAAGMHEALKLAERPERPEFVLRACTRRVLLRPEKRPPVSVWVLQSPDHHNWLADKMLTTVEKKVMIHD

[4] = biological target: 5-hydroxytryptamine receptor 6 (Homo sapiens, UniProt P50406); test: Displacement of [3H]LSD from human 5-HT6 receptor expressed in HEK cell membranes after 1.5 hrs by microbeta scintillation counting method; method in brief: as §1
Sequence of 5-hydroxytryptamine receptor 6 (P50406 whole entry): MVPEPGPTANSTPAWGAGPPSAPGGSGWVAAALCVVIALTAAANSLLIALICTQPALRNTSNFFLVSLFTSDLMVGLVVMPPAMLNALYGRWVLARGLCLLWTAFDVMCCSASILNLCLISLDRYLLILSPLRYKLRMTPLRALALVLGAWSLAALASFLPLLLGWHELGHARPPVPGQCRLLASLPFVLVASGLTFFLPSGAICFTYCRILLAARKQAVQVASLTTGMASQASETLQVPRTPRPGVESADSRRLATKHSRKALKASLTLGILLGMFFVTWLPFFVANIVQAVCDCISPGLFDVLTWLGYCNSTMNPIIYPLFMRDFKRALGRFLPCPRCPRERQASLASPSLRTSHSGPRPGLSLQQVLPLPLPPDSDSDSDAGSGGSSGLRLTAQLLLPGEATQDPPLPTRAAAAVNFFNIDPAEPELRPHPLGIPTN

Homo sapiens [5] = organism: Homo sapiens; test: Selectivity index, ratio of Ki for human 5-HT2C receptor to Ki for human 5-HT7 receptor; method in brief: as §2
[6] = biological target: T1, 5-hydroxytryptamine receptor 7; test: Antagonist activity at tTA containing TCS cleavage site-fused 5-HT7 receptor (unknown origin) expressed in tTA-dependent luciferase reporter/TEV-fused beta-arrestin2 expressing HTLA cells assessed as inhibition of 5-HT-induced beta-arrestin2 recruitment after 22 hrs by Tango assay; format: functional, cell-based
[7] = biological target: 5-hydroxytryptamine receptor 4 (Homo sapiens, UniProt Q13639); test: Displacement of [3H]LSD from human 5-HT4 receptor expressed in HEK cell membranes after 1.5 hrs by microbeta scintillation counting method; method in brief: as §1
Sequence of 5-hydroxytryptamine receptor 4 (Q13639 whole entry): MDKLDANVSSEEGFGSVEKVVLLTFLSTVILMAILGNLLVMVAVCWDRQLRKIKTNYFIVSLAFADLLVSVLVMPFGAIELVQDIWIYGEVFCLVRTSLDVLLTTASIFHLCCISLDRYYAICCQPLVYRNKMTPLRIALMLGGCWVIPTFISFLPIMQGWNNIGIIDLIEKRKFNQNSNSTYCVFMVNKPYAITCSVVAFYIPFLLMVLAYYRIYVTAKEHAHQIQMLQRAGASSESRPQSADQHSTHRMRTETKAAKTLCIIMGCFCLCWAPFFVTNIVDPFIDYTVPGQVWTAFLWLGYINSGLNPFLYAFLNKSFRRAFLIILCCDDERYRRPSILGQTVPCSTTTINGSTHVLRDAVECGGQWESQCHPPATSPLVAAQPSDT

[8] = biological target: T2, 5-hydroxytryptamine receptor 2C (Homo sapiens, UniProt P28335); test: Displacement of [3H]LSD from human 5-HT2C receptor expressed in HEK cell membranes after 1.5 hrs by microbeta scintillation counting method; method in brief: as §1
T2 sequence (P28335 whole entry): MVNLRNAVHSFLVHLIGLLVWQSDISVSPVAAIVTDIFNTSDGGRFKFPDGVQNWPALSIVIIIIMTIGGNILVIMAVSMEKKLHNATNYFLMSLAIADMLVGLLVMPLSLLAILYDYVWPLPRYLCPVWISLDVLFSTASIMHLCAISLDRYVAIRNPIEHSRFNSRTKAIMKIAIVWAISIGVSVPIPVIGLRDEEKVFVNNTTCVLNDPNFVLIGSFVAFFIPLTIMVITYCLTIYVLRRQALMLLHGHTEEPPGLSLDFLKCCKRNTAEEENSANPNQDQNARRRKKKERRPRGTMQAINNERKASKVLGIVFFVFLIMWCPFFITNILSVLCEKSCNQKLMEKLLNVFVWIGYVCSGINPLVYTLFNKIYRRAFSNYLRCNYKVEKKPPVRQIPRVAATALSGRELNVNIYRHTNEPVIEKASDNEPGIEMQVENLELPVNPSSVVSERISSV

[9] = biological target: 5-hydroxytryptamine receptor 1D (Homo sapiens, UniProt P28221); test: Displacement of [3H]LSD from human 5-HT1D receptor expressed in HEK cell membranes after 1.5 hrs by microbeta scintillation counting method; method in brief: as §1
Sequence of 5-hydroxytryptamine receptor 1D (P28221 whole entry): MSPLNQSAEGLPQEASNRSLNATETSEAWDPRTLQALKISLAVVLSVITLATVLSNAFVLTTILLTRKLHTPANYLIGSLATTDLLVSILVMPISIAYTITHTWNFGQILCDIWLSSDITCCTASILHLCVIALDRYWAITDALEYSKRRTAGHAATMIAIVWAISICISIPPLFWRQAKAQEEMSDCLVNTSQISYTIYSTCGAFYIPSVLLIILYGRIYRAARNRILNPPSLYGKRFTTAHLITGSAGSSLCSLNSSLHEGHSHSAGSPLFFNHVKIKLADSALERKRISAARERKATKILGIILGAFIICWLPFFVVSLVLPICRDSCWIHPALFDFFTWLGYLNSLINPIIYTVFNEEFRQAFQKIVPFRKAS

[10] = biological target: T1, 5-hydroxytryptamine receptor 7; remark: listed apart in the source
[11] = biological target: T3, 5-hydroxytryptamine receptor 1A (Homo sapiens, UniProt P08908); test: Displacement of [3H]LSD from human 5-HT1A receptor expressed in HEK cell membranes after 1.5 hrs by microbeta scintillation counting method; method in brief: as §1
T3 sequence (P08908 whole entry): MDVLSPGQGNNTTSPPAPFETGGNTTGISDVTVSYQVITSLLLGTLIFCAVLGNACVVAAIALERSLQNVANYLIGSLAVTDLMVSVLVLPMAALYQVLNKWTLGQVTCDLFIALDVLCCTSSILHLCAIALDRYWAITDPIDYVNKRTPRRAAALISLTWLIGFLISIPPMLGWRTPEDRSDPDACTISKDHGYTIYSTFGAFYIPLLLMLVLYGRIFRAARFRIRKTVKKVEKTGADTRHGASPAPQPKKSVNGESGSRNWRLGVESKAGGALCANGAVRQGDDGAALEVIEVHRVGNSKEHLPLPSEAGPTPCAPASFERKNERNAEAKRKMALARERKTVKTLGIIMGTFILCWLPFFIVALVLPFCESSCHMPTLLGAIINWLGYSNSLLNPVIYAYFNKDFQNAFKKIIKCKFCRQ

[12] = biological target: 5-hydroxytryptamine receptor 2B (Homo sapiens, UniProt P41595); test: Displacement of [3H]LSD from human 5-HT2B receptor expressed in HEK cell membranes after 1.5 hrs by microbeta scintillation counting method
Sequence of 5-hydroxytryptamine receptor 2B (P41595 whole entry): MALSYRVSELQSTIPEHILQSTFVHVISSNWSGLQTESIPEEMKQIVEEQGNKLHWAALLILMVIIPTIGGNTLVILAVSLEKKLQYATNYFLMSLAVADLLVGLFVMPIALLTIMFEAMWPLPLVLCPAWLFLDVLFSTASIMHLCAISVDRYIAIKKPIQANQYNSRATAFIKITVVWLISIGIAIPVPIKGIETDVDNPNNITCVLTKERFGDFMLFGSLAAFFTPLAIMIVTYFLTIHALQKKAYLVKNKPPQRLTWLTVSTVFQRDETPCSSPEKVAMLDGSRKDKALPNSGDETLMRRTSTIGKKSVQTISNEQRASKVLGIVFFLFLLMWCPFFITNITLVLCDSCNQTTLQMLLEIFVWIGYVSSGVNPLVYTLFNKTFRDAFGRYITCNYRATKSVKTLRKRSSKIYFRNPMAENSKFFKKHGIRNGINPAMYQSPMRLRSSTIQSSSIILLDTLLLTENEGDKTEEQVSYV

Homo sapiens [13] = organism: Homo sapiens; test: Selectivity index, ratio of Ki for human 5-HT2B receptor to Ki for human 5-HT7 receptor; method in brief: as §2
[14] = biological target: 5-hydroxytryptamine receptor 2A (Homo sapiens, UniProt P28223); test: Displacement of [3H]LSD from human 5-HT2A receptor expressed in HEK cell membranes after 1.5 hrs by microbeta scintillation counting method; method in brief: as §1
Sequence of 5-hydroxytryptamine receptor 2A (P28223 whole entry): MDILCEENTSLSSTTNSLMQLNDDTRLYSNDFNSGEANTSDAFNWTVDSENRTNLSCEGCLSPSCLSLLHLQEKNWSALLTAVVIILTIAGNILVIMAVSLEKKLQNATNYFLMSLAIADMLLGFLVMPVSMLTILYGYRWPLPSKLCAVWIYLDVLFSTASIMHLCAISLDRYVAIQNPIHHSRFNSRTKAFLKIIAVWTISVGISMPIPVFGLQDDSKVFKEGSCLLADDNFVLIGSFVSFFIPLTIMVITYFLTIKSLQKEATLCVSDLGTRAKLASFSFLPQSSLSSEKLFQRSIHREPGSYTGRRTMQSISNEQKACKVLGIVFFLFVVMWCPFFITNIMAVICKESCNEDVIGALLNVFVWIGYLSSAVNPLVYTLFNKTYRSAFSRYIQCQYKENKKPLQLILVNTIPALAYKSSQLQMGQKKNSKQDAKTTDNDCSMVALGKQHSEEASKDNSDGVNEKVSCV

[15] = biological target: T1, 5-hydroxytryptamine receptor 7; test: Antagonist activity at human 5-HT7 receptor expressed in HEK293 cells assessed as inhibition of Gs protein-mediated cAMP accumulation by luminescence-based assay relative to SB269970; format: functional, cell-based
Method in brief: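 HEK293 cells transiently transfected by calcium phosphate with human 5-HT7R and GloSensor-22F cAMP biosensor. After 5-6 h recovery, loaded with GloSensor reagent in HBSS/20 mM HEPES, pH 7.4. Test compounds at 0.01 nM-100 μM final; antagonist mode uses 5-HT stimulation. Luminescence read. Data normalised to 5-HT or SB269970 (100%) and vehicle (0%). Three experiments, at least triplicate.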

Homo sapiens [16] = organism: Homo sapiens; test: Selectivity index, ratio of Ki for human 5-HT1D receptor to Ki for human 5-HT7 receptor; method in brief: as §2

Sequence of 5-hydroxytryptamine receptor 1B (P28222 whole entry): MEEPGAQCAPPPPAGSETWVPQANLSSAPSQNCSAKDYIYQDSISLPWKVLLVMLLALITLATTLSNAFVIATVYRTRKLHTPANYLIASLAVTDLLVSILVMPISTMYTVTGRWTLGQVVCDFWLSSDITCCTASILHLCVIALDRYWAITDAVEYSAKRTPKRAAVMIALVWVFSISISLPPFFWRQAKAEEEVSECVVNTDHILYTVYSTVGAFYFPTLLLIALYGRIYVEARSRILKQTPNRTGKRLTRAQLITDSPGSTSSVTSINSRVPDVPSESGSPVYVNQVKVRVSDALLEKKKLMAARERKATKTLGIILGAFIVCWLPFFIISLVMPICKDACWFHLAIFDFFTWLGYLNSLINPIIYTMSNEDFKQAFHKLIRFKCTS

| SMILES | Ki [1] | Ratio Ki (Homo sapiens [2]) | IC50 [3] | Ki [4] | Ratio Ki (Homo sapiens [5]) | inhibition [6] | Ki [7] | Ki [8] | Ki [9] | EC50 [10] | Ki [11] | Ki [12] | Ratio Ki (Homo sapiens [13]) | Ki [14] | Imax [15] | Ratio Ki (Homo sapiens [16]) |
| --- | --- | --- | --- | --- | --- | --- | --- | --- | --- | --- | --- | --- | --- | --- | --- | --- |
| Clc1ccc(-c2n[nH]c3c2CCNCC3)cc1 | > 10000 nM | 8.3 | 7790 nM | 248 nM | 26.6 | inactive | > 10000 nM | 799 nM | 2110 nM | 162 nM | > 10000 nM | 100 nM | 3.3 | 187 nM | 94.8% | 70.5 |
| Cc1ccc(-c2noc3c2CCNCC3)cc1 | > 10000 nM | 30.8 | 844 nM | 492 nM | 1.3 | inactive | > 10000 nM | 20 nM | 147 nM | 40.8 nM | > 10000 nM | 150 nM | 9.4 | 138 nM | 95.8% | 9.2 |
| Fc1ccc(-c2n[nH]c3c2CCNCC3)cc1 | > 10000 nM | 4 | 6980 nM | 416 nM | 1.9 | inactive | > 10000 nM | 200 nM | 636 nM | 188 nM | 1870 nM | 97 nM | 0.9 | 175 nM | 98.4% | 6.1 |
